In brackets after ≈: the same amount, converted by molar mass.
Legend:
Assay type in all cases: functional
Streptococcus pneumoniae [1] = experiment: Antimicrobial activity against drug-susceptible Streptococcus pneumoniae 3 after 20 hrs by agar dilution method; conditions: Streptococcus pneumoniae, 20 h; read-out: MIC
Summary of the method: (§1)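 Streptococci, H. influenzae and M. catarrhalis were precultured on blood agar plates. Suspensions of about 10⁶ CFU/ml were inoculated onto sensitivity disk agar supplemented with 5% horse blood and incubated at 37 °C for 20 h. MIC was read as the lowest drug concentration with no visible growth.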

Streptococcus pyogenes [2] = experiment: Antimicrobial activity against Streptococcus pyogenes 2 constitutively expressing ermB after 20 hrs by agar dilution method; summary of the method: as §1
Haemophilus influenzae [3] = experiment: Antimicrobial activity against drug-susceptible Haemophilus influenzae 1 after 20 hrs by agar dilution method; conditions: Haemophilus influenzae, 20 h; read-out: MIC; summary of the method: as §1
Staphylococcus aureus [4] = experiment: Antimicrobial activity against drug-susceptible Staphylococcus aureus 209P JC-1 after 20 hrs by agar dilution method; conditions: Staphylococcus aureus, 209P, 20 h; read-out: MIC
Summary of the method: (§2)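 Agar dilution MIC. S. aureus seed culture was grown in sensitivity test broth. Cell suspension (about 10⁶ CFU/ml) was inoculated onto sensitivity disk agar with 5% horse blood and incubated at 37 °C for 20 h. MIC was the lowest drug concentration that prevented visible growth.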

Staphylococcus aureus [5] = experiment: Antimicrobial activity against drug-susceptible Staphylococcus aureus 2 after 20 hrs by agar dilution method; conditions: Staphylococcus aureus, 20 h; read-out: MIC; summary of the method: as §2
Moraxella catarrhalis [6] = experiment: Antimicrobial activity against drug-susceptible Moraxella catarrhalis 2 after 20 hrs by agar dilution method; conditions: Moraxella catarrhalis, 20 h; read-out: MIC; summary of the method: as §1
Streptococcus pneumoniae [7] = experiment: Antimicrobial activity against Streptococcus pneumoniae 4 constitutively expressing ermB after 20 hrs by agar dilution method; conditions: Streptococcus pneumoniae, 20 h; read-out: MIC; summary of the method: as §1
Streptococcus pneumoniae [8] = experiment: Antimicrobial activity against drug-susceptible Streptococcus pneumoniae 2 after 20 hrs by agar dilution method; conditions: Streptococcus pneumoniae, 20 h; read-out: MIC; summary of the method: as §1
Staphylococcus aureus [9] = experiment: Antimicrobial activity against Staphylococcus aureus 6 expressing inducible ermB after 20 hrs by agar dilution method; summary of the method: as §2
Moraxella catarrhalis [10] = experiment: Antimicrobial activity against drug-susceptible Moraxella catarrhalis 1 after 20 hrs by agar dilution method; summary of the method: as §1
Streptococcus pneumoniae [11] = experiment: Antimicrobial activity against Streptococcus pneumoniae 10 expressing mefA after 20 hrs by agar dilution method; conditions: Streptococcus pneumoniae, 20 h; read-out: MIC; summary of the method: as §1
Streptococcus pyogenes [12] = experiment: Antimicrobial activity against Streptococcus pyogenes 3 expressing mefA after 20 hrs by agar dilution method; summary of the method: as §1
Staphylococcus aureus [13] = experiment: Antimicrobial activity against Staphylococcus aureus 5 expressing inducible ermB after 20 hrs by agar dilution method; conditions: Staphylococcus aureus, 20 h; read-out: MIC; summary of the method: as §2
Streptococcus pneumoniae [14] = experiment: Antimicrobial activity against Streptococcus pneumoniae 8 expressing inducible ermB after 20 hrs by agar dilution method; summary of the method: as §1
Haemophilus influenzae [15] = experiment: Antimicrobial activity against drug-susceptible Haemophilus influenzae 4 after 20 hrs by agar dilution method; conditions: Haemophilus influenzae, 20 h; read-out: MIC; summary of the method: as §1
Staphylococcus aureus [16] = experiment: Antimicrobial activity against drug-susceptible Staphylococcus aureus 3 after 20 hrs by agar dilution method; conditions: Staphylococcus aureus, 20 h; read-out: MIC; summary of the method: as §2
Streptococcus pneumoniae [17] = experiment: Antimicrobial activity against drug-susceptible Streptococcus pneumoniae DP1 Type1 after 20 hrs by agar dilution method; summary of the method: as §1
Streptococcus pneumoniae [18] = experiment: Antimicrobial activity against Streptococcus pneumoniae 9 expressing mefA after 20 hrs by agar dilution method; summary of the method: as §1
Streptococcus pneumoniae [19] = experiment: Antimicrobial activity against Streptococcus pneumoniae 7 expressing inducible ermB after 20 hrs by agar dilution method; summary of the method: as §1
Streptococcus pneumoniae [20] = experiment: Antimicrobial activity against Streptococcus pneumoniae 5 constitutively expressing ermB/mefA after 20 hrs by agar dilution method; conditions: Streptococcus pneumoniae, 20 h; read-out: MIC; summary of the method: as §1
Streptococcus pyogenes [21] = experiment: Antimicrobial activity against drug-susceptible Streptococcus pyogenes 1 after 20 hrs by agar dilution method; conditions: Streptococcus pyogenes, 20 h; read-out: MIC; summary of the method: as §1
Streptococcus pneumoniae [22] = experiment: Antimicrobial activity against Streptococcus pneumoniae 6 constitutively expressing ermB after 20 hrs by agar dilution method; conditions: Streptococcus pneumoniae, 20 h; read-out: MIC; summary of the method: as §1
Staphylococcus aureus [23] = experiment: Antimicrobial activity against Staphylococcus aureus 4 constitutively expressing ermA after 20 hrs by agar dilution method; summary of the method: as §2
Haemophilus influenzae [24] = experiment: Antimicrobial activity against drug-susceptible Haemophilus influenzae 3 after 20 hrs by agar dilution method; conditions: Haemophilus influenzae, 20 h; read-out: MIC; summary of the method: as §1
Haemophilus influenzae [25] = experiment: Antimicrobial activity against drug-susceptible Haemophilus influenzae 2 after 20 hrs by agar dilution method; conditions: Haemophilus influenzae, 20 h; read-out: MIC; summary of the method: as §1
[26] = Moraxella catarrhalis, 20 h, read-out: MIC
[27] = Streptococcus pyogenes, 20 h, read-out: MIC
[28] = Streptococcus pneumoniae, 20 h, read-out: MIC

SMILES	MIC (Streptococcus pneumoniae [1]) [µg/mL]	MIC (Streptococcus pyogenes [2]) [µg/mL]	MIC (Haemophilus influenzae [3]) [µg/mL]	MIC (Staphylococcus aureus [4]) [µg/mL]	MIC (Staphylococcus aureus [5]) [µg/mL]	MIC (Moraxella catarrhalis [6]) [µg/mL]	MIC (Streptococcus pneumoniae [7]) [µg/mL]	MIC (Streptococcus pneumoniae [8]) [µg/mL]	MIC (Staphylococcus aureus [9]) [µg/mL]	MIC (Streptococcus pneumoniae [11]) [µg/mL]	MIC (Streptococcus pyogenes [12]; [27]) [µg/mL]	MIC (Staphylococcus aureus [13]) [µg/mL]	MIC (Haemophilus influenzae [15]) [µg/mL]	MIC (Staphylococcus aureus [16]) [µg/mL]	MIC (Streptococcus pneumoniae [20]) [µg/mL]	MIC (Streptococcus pyogenes [21]) [µg/mL]	MIC (Streptococcus pneumoniae [22]) [µg/mL]	MIC (Staphylococcus aureus [23]) [µg/mL]	MIC (Haemophilus influenzae [24]) [µg/mL]	MIC (Haemophilus influenzae [25]) [µg/mL]	also measured
CCOC(=O)[C@H]1[C@H](C)O[C@@H](O[C@H]2[C@H](N(C)C)[C@@H](O)[C@H](O[C@H]3[C@@H](CC=O)C[C@@H](C)[C@@H](O)CN(C)CCC[C@H](CCCc4cnc5ccccc5c4)OC(=O)C[C@@H](OC(=O)CC)[C@@H]3OC)O[C@@H]2C)C[C@@]1(C)O	< 0.008	> 128	32 (≈ 32.4 µM)	0.13 (≈ 0.132 µM)	0.25 (≈ 0.253 µM)	1 (≈ 1.01 µM)	128 (≈ 130 µM)	0.015 (≈ 0.0152 µM)	0.25 (≈ 0.253 µM)	0.015 (≈ 0.0152 µM)	0.13 (≈ 0.132 µM)	0.13 (≈ 0.132 µM)	8 (≈ 8.1 µM)	0.13 (≈ 0.132 µM)	128 (≈ 130 µM)	0.015 (≈ 0.0152 µM)	128 (≈ 130 µM)	> 128	8 (≈ 8.1 µM)	2 (≈ 2.02 µM)	MIC (Moraxella catarrhalis [10]; [26]): 1 µg/mL (≈ 1.01 µM); MIC (Streptococcus pneumoniae [14]; [28]): 4 µg/mL (≈ 4.05 µM); MIC (Streptococcus pneumoniae [17]; [28]): < 0.008 µg/mL; MIC (Streptococcus pneumoniae [18]; [28]): 0.015 µg/mL (≈ 0.0152 µM); MIC (Streptococcus pneumoniae [19]; [28]): 4 µg/mL (≈ 4.05 µM)
CCOC(=O)[C@H]1[C@H](C)O[C@@H](O[C@H]2[C@H](N(C)C)[C@@H](O)[C@H](O[C@H]3[C@@H](CC=O)C[C@@H](C)[C@@H](O)CN(C)CCC[C@H](C/C=C/c4cnc5ccccc5c4)OC(=O)C[C@@H](OC(=O)CC)[C@@H]3OC)O[C@@H]2C)C[C@@]1(C)O	0.03 (≈ 0.0304 µM)	> 128	32 (≈ 32.4 µM)	0.5 (≈ 0.507 µM)	1 (≈ 1.01 µM)	1 (≈ 1.01 µM)	128 (≈ 130 µM)	0.03 (≈ 0.0304 µM)	0.5 (≈ 0.507 µM)	0.03 (≈ 0.0304 µM)	0.5 (≈ 0.507 µM)	0.25 (≈ 0.253 µM)	8 (≈ 8.11 µM)	0.25 (≈ 0.253 µM)	128 (≈ 130 µM)	0.06 (≈ 0.0608 µM)	128 (≈ 130 µM)	> 128	8 (≈ 8.11 µM)	2 (≈ 2.03 µM)	MIC (Moraxella catarrhalis [10]; [26]): 1 µg/mL (≈ 1.01 µM); MIC (Streptococcus pneumoniae [14]; [28]): 8 µg/mL (≈ 8.11 µM); MIC (Streptococcus pneumoniae [17]; [28]): 0.015 µg/mL (≈ 0.0152 µM); MIC (Streptococcus pneumoniae [18]; [28]): 0.06 µg/mL (≈ 0.0608 µM); MIC (Streptococcus pneumoniae [19]; [28]): 8 µg/mL (≈ 8.11 µM)
CCOC(=O)[C@H]1[C@H](C)O[C@@H](O[C@H]2[C@H](N(C)C)[C@@H](O)[C@H](O[C@H]3[C@@H](CC=O)C[C@@H](C)[C@@H](O)CN(C)CCC[C@H](C/C=C/c4ccc5ncccc5c4)OC(=O)C[C@@H](OC(=O)CC)[C@@H]3OC)O[C@@H]2C)C[C@@]1(C)O	0.015 (≈ 0.0152 µM)	> 128	32 (≈ 32.4 µM)	0.25 (≈ 0.253 µM)	0.5 (≈ 0.507 µM)	1 (≈ 1.01 µM)	> 128	0.03 (≈ 0.0304 µM)	0.25 (≈ 0.253 µM)	0.03 (≈ 0.0304 µM)	0.25 (≈ 0.253 µM)	0.25 (≈ 0.253 µM)	8 (≈ 8.11 µM)	0.25 (≈ 0.253 µM)	> 128	0.06 (≈ 0.0608 µM)	> 128	> 128	8 (≈ 8.11 µM)	4 (≈ 4.06 µM)	MIC (Moraxella catarrhalis [10]; [26]): 1 µg/mL (≈ 1.01 µM); MIC (Streptococcus pneumoniae [14]; [28]): 8 µg/mL (≈ 8.11 µM); MIC (Streptococcus pneumoniae [17]; [28]): 0.015 µg/mL (≈ 0.0152 µM); MIC (Streptococcus pneumoniae [18]; [28]): 0.03 µg/mL (≈ 0.0304 µM); MIC (Streptococcus pneumoniae [19]; [28]): 8 µg/mL (≈ 8.11 µM)
CCOC(=O)[C@H]1[C@H](C)O[C@@H](O[C@H]2[C@H](N(C)C)[C@@H](O)[C@H](O[C@H]3[C@@H](CC=O)C[C@@H](C)[C@@H](O)CN(C)CCC(CCCc4cnc5ccccc5c4)NC(=O)C[C@@H](OC(=O)CC)[C@@H]3OC)O[C@@H]2C)C[C@@]1(C)O (mixture of isomers)	0.06	> 128	32	0.5	1	2	> 128	0.06	0.5	0.06	0.5	0.5	16	0.25	> 128	0.13	> 128	> 128	8	1	MIC (Moraxella catarrhalis [10]): 2 µg/mL; MIC (Streptococcus pneumoniae [14]): 64 µg/mL; MIC (Streptococcus pneumoniae [17]; [28]): 0.03 µg/mL; MIC (Streptococcus pneumoniae [18]; [28]): 0.06 µg/mL; MIC (Streptococcus pneumoniae [19]; [28]): 16 µg/mL
CCOC(=O)[C@H]1[C@H](C)O[C@@H](O[C@H]2[C@H](N(C)C)[C@@H](O)[C@H](O[C@H]3[C@@H](CC=O)C[C@@H](C)[C@@H](O)CN(C)CCC(C/C=C/c4cnc5ccccc5c4)NC(=O)C[C@@H](OC(=O)CC)[C@@H]3OC)O[C@@H]2C)C[C@@]1(C)O (stereo in doubt; form 1)	0.13 (≈ 0.134 µM)	> 128	32 (≈ 32.9 µM)	0.5 (≈ 0.515 µM)	1 (≈ 1.03 µM)	2 (≈ 2.06 µM)	> 128	0.13 (≈ 0.134 µM)	1 (≈ 1.03 µM)	0.13 (≈ 0.134 µM)		0.5 (≈ 0.515 µM)	16 (≈ 16.5 µM)	0.25 (≈ 0.257 µM)	> 128	0.25 (≈ 0.257 µM)	> 128	> 128	16 (≈ 16.5 µM)	2 (≈ 2.06 µM)	MIC (Moraxella catarrhalis [10]): 2 µg/mL (≈ 2.06 µM); MIC (Streptococcus pyogenes [12]): 1 µg/mL (≈ 1.03 µM); MIC (Streptococcus pneumoniae [14]): 32 µg/mL (≈ 32.9 µM); MIC (Streptococcus pneumoniae [17]): 0.06 µg/mL (≈ 0.0618 µM); MIC (Streptococcus pneumoniae [18]): 0.13 µg/mL (≈ 0.134 µM); MIC (Streptococcus pneumoniae [19]): 32 µg/mL (≈ 32.9 µM)

— ChEMBL document CHEMBL1151705, “Novel azalides derived from 16-membered macrolides. Part II: Isolation of the linear 9-formylcarboxylic acid and its sequential macrocyclization with an amino alcohol or an azidoamine” (2008)
